Source: publication PMC6957258 (Bioorganic & medicinal chemistry, 2013)
Where two headings read alike, the source gives them in different places.

Assays:
human TRPV1 [1] = biological target: T1, human TRPV1 (Homo sapiens, UniProt Q8NER1); test: FLIPR antagonism of pH activation, hTRPV1 in CHO cells; assay type: cell-based; settings: read-out: IC50 [pH], inhibition of pH activation
[2] = system: CCI-induced cold allodynia (neuropathic pain model); settings: rat, po; cited from earlier work
human TRPV1 [3] = biological target: T1, human TRPV1; test: FLIPR antagonism of capsaicin; assay type: cell-based
[4] = system: capsaicin-induced hypothermia; settings: mice; cited from earlier work
[5] = system: capsaicin-induced hypothermia; test: Capsaicin-induced hypothermia in mice; assay type: in vivo; settings: for inhibition of the effect of capsaicin on body temperature: 0.3 mg/Kg po 15 min before capsaicin 3 mg/Kg ip
Outline: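 Mice, n = 5 per group. Body temperature (°C) was recorded after capsaicin challenge, with readings taken up to 60 min. Data are given as mean ± SEM and compared with vehicle-treated animals, with significance at p < 0.05.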

T1 sequence (Q8NER1 whole entry): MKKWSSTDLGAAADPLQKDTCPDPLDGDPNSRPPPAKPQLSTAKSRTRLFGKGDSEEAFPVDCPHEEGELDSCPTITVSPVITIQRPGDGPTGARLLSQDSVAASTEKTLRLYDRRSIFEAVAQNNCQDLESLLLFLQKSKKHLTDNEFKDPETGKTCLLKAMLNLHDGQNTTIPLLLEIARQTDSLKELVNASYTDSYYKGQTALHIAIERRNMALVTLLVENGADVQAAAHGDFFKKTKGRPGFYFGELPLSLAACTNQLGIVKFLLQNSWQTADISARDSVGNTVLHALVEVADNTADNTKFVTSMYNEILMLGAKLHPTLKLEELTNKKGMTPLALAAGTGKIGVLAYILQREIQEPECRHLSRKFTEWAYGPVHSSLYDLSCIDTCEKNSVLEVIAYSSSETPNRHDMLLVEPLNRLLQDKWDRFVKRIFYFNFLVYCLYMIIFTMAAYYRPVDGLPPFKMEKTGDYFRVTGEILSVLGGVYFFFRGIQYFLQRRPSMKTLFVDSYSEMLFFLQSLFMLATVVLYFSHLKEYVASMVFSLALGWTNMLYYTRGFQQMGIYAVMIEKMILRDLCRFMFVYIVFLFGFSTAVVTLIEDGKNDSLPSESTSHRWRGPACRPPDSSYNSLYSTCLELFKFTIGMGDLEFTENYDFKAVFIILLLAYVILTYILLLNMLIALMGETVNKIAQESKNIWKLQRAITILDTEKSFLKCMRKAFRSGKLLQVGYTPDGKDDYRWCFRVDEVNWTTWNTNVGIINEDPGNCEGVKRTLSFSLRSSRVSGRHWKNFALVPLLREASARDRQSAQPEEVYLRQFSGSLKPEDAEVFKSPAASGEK

For `CC(C(=O)NCc1ccc(C(F)(F)F)nc1SCC(F)(F)F)c1ccc(NS(C)(=O)=O)c(F)c1` (centres unmarked) [compound 11, 2-(3-Fluoro-4-(methylsulfonamido)phenyl)-N-((2-(2,2,2-trifluoroethylthio)-6-(trifluoromethyl)pyridin-3-yl)methyl) propanamide], the IC50 (human TRPV1 [1]) was over 1000 nM.

Work on `C[C@@H](C(=O)NCc1ccc(C(F)(F)F)nc1SC1CCCCC1)c1ccc(NS(C)(=O)=O)c(F)c1` [24R, (R)-N-((2-(Cyclohexylthio)-6-(trifluoromethyl)pyridin-3-yl)methyl)-2-(3-fluoro-4-(methylsulfonamido)phenyl)propanamide] yielded an IC50 (human TRPV1 [1]) of over 1000 nM.

Compound `CC(C(=O)NCc1ccc(C(F)(F)F)nc1[S+]([O-])C1CCCCC1)c1ccc(NS(C)(=O)=O)c(F)c1` (centres unmarked) [compound 25, N-((2-(Cyclohexylsulfinyl)-6-(trifluoromethyl)pyridin-3-yl)methyl)-2-(3-fluoro-4-(methylsulfonamido)phenyl)propanamide] has an IC50 (human TRPV1 [1]) of over 1000 nM.

In the case of `CC(C(=O)NCc1ccc(C(F)(F)F)nc1SC1CCCCC1C)c1ccc(NS(C)(=O)=O)c(F)c1` (centres unmarked) [compound 28, 2-(3-Fluoro-4-(methylsulfonamido)phenyl)-N-((2-(2-methylcyclohexylthio)-6-(trifluoromethyl)pyridin-3-yl)methyl)propanamide], the IC50 (human TRPV1 [1]) is reported as over 1000 nM.

In the case of `CC(C)C[C@H](CN)CC(=O)O` [pregabalin], the ED50 anti-allodynic efficacy [2] is given as 42.2 mg/kg.

With `CC(C(=O)NCc1ccc(C(F)(F)F)nc1SCC1CCCCC1)c1ccc(NS(C)(=O)=O)c(F)c1` (centres unmarked) [compound 31, N-((2-(Cyclohexylmethylthio)-6-(trifluoromethyl)pyridin-3-yl)methyl)-2-(3-fluoro-4-(methylsulfonamido)phenyl)propanamide] the “fold less potent than 24” value (human TRPV1 [3]; ratio of Ki(CAP) versus 24) was 2.5 fold.

`CC(C(=O)NCc1ccc(C(F)(F)F)nc1SC1CCCC1)c1ccc(NS(C)(=O)=O)c(F)c1` (centres unmarked) [compound 23, N-((2-(Cyclopentylthio)-6-(trifluoromethyl)pyridin-3-yl)methyl)-2-(3-fluoro-4-(methylsulfonamido)phenyl)propanamide] showed an IC50 (human TRPV1 [1]) of over 1000 nM.

For `C[C@H](C(=O)NCc1ccc(C(C)(C)C)cc1)c1ccc(NS(C)(=O)=O)c(F)c1` [compound 1], the ED50 anti-allodynic efficacy [2] is given as 26.6 mg/kg.

For `CC(C(=O)NCc1ccc(C(F)(F)F)nc1S(=O)(=O)C1CCCCC1)c1ccc(NS(C)(=O)=O)c(F)c1` (centres unmarked) [compound 26, N-((2-(Cyclohexylsulfonyl)-6-(trifluoromethyl)pyridin-3-yl)methyl)-2-(3-fluoro-4-(methylsulfonamido)phenyl)propanamide], the IC50 (human TRPV1 [1]) was over 1000 nM.

In the case of `CC1CCN(c2nc(C(F)(F)F)ccc2CNC(=O)[C@@H](C)c2ccc(NS(C)(=O)=O)c(F)c2)CC1` [compound 2], the “fold better than prototype 1 for CAP antagonism” value (human TRPV1 [3]; ratio versus 1) is given as “approximately 100 fold”, the “effect on capsaicin-induced hypothermia” value [4] is given as “blocked capsaicin-induced hypothermia” and the ED50 anti-allodynic efficacy [2] is given as 0.9 mg/kg.

With `CC(C(=O)NCc1ccc(C(F)(F)F)nc1SCc1cccs1)c1ccc(NS(C)(=O)=O)c(F)c1` (centres unmarked) [compound 38, 2-(3-Fluoro-4-(methylsulfonamido)phenyl)-N-((2-(thiophen-2-ylmethylthio)-6-(trifluoromethyl)pyridin-3-yl)methyl)propanamide] the IC50 (human TRPV1 [1]) was over 1000 nM.

`CC(C(=O)NCc1ccc(C(F)(F)F)nc1SCCC(=O)O)c1ccc(NS(C)(=O)=O)c(F)c1` (centres unmarked) [compound 20, 3-(3-((2-(3-Fluoro-4-(methylsulfonamido)phenyl)propanamido)methyl)-6-(trifluoromethyl)pyridin-2-ylthio) propanoic acid] showed an IC50 (human TRPV1 [1]) of over 1000 nM.

Work on `CC(C(=O)NCc1ccc(C(F)(F)F)nc1SCc1ccco1)c1ccc(NS(C)(=O)=O)c(F)c1` (centres unmarked) [compound 37, 2-(3-Fluoro-4-(methylsulfonamido)phenyl)-N-((2-(furan-2-ylmethylthio)-6-(trifluoromethyl)pyridin-3-yl)methyl)propanamide] yielded an IC50 (human TRPV1 [1]) of over 1000 nM.

`CC(C(=O)NCc1ccc(C(F)(F)F)nc1SCCC(=O)N1CCCC1)c1ccc(NS(C)(=O)=O)c(F)c1` (centres unmarked) [compound 22, 2-(3-Fluoro-4-(methylsulfonamido)phenyl)-N-((2-(3-oxo-3-(pyrrolidin-1-yl)propylthio)-6-(trifluoromethyl)pyridin-3-yl)methyl)propanamide] showed an IC50 (human TRPV1 [1]) of over 1000 nM.

In the case of `C[C@H](C(=O)NCc1ccc(C(F)(F)F)nc1SC1CCCCC1)c1ccc(NS(C)(=O)=O)c(F)c1` [24S, (S)-N-((2-(Cyclohexylthio)-6-(trifluoromethyl)pyridin-3-yl)methyl)-2-(3-fluoro-4-(methylsulfonamido)phenyl)propanamide], the “effect on capsaicin-induced hypothermia” value [5] is reported as “blocked capsaicin-induced hypothermia”, the “inhibition of the effect of capsaicin on body temperature” value ([5]; at 15 min) is reported as “partial inhibition” and the “inhibition of the effect of capsaicin on body temperature” value ([5]; at 30 min) is reported as “completely inhibited”.

`CCC1CCC(Sc2nc(C(F)(F)F)ccc2CNC(=O)C(C)c2ccc(NS(C)(=O)=O)c(F)c2)CC1` (centres unmarked) [compound 29, N-((2-(4-Ethylcyclohexylthio)-6-(trifluoromethyl)pyridin-3-yl)methyl)-2-(3-fluoro-4-(methylsulfonamido)phenyl)propanamide] gave an IC50 (human TRPV1 [1]) of over 1000 nM.
